PAFAH1B3 inh: PAFAH1B3 enzyme inhibitors, primary screen, biochemical, fluorescence polarization, human; 340,000 tested, 0.28% active; recombinant PAFAH1B3, FP-rhodamine probe; Platelet-activating factor acetylhydrolase IB subunit alpha1 (Homo sapiens), Q15102; inhibition, % at 3.39 µM;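 active means inhibition above the screen-wide average of all tested compounds plus 3 SD, cut at about 25% in these data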;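 further: 0% = enzyme with DMSO only and 100% = wells lacking PAFAH1B3 protein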
PAFAH1B2 inh: PAFAH1B2 enzyme inhibitors, primary screen, biochemical, fluorescence polarization, human; AID 492953, 2010; inhibition, % at 3.39 µM; recombinant PAFAH1B2, FP-rhodamine activity probe; Platelet-activating factor acetylhydrolase IB subunit alpha2 (Homo sapiens), P68402; 340,000 tested, 1.2% active;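 active means inhibition above the mean of all tested compounds plus 3 SD, cut at about 24% in these data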;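 further: 0% = enzyme with DMSO and 100% = wells lacking PAFAH1B2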
Target sequence (P68402 whole entry, looked up): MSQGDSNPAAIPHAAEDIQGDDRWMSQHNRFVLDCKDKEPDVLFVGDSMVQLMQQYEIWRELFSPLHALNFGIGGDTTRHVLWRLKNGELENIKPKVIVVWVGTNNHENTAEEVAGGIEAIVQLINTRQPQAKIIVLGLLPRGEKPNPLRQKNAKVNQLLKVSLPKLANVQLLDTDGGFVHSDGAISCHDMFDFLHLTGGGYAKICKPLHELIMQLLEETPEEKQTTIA
PAFAH2 inh: PAFAH2 enzyme inhibitors, primary screen, biochemical, fluorescence polarization, human. inhibition, % at 3.39 µM. recombinant PAFAH2, FP-rhodamine activity probe. 340,000 tested, 0.99% active. Platelet-activating factor acetylhydrolase 2, cytoplasmic (Homo sapiens), Q99487;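 active means inhibition above the mean over all tested compounds plus 3 SD, cut at about 30% in these data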;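 further: inhibitors block probe labeling of enzyme so polarization drops; 0% = enzyme with DMSO and 100% = wells lacking PAFAH2 protein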
pPAFAH FP inh: pPAFAH enzyme inhibitors, primary screen, biochemical, fluorescence polarization, human; AID 463082, 2010; Platelet-activating factor acetylhydrolase (Homo sapiens), Q13093; inhibition, % at 3.39 µM; 330,000 tested, 1.5% active; recombinant pPAFAH, FP-rhodamine probe fluorescence polarization;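 active means inhibition above the mean inhibition across the screen plus 3 SD, cut at about 25% in these data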;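 further: inhibitors block binding of the rhodamine activity-based probe so polarization drops; 0% = enzyme with DMSO and 100% = wells lacking pPAFAH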
Target sequence (Q13093 whole entry, looked up): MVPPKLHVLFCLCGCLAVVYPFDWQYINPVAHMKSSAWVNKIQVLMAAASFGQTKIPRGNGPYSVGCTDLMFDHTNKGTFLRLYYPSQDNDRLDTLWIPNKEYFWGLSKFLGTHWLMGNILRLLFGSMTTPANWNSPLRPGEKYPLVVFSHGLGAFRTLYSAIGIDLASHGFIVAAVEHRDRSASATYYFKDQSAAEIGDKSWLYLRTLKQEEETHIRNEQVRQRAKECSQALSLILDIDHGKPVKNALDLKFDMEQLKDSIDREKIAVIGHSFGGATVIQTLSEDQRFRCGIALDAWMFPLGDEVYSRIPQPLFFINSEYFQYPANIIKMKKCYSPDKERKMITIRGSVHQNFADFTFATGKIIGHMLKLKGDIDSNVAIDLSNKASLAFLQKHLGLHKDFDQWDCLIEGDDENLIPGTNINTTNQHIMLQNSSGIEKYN
Apaf-1 inh: inhibitors of human Apaf-1 apoptosome, primary screen, biochemical, DEVD-Rh110 fluorescence, uHTS. Apoptotic protease-activating factor 1 (Homo sapiens), O14727. reconstituted apoptosome caspase-3 activity. inhibition, % at 20 µM. 330,000 tested, 0.71% active. AID 489030, 2010; active means inhibition of at least 40% at 20 µM;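 further: plate controls were DMSO wells for no effect and DEVD-CHO caspase inhibitor wells for full effect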
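Material: biochemical Apaf-1 apoptosome reconstitution. Medium: Hepes buffer, pH 7.5. Also added: cytochrome c activation, bis-DEVD rhodamine 110 substrate. Timing: 30 min compound preincubation, 50 min activation, room temperature. Measured by: rhodamine 110 fluorescence at Ex 480/Em 540 nm.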
* = called active by the depositor. An excerpt weighted towards active compounds, which were near 3.1% of everything screened.

Results for O=C(c1ccc([N+](=O)[O-])cc1)N1CCSC1c1ccc(Cl)cc1 (configuration not stated) ?
PAFAH1B3 inh: 8.4; PAFAH1B2 inh: 29.0*; PAFAH2 inh: 5.5; pPAFAH FP inh: 5.1; Apaf-1 inh: -2.1

Results for CC1CCc2[nH]c3ccc(C(=O)N(C)CC(=O)Nc4ccc(F)cc4)cc3c2C1 (configuration not stated) ?
PAFAH1B3 inh: 6.7; PAFAH1B2 inh: 39.5*; PAFAH2 inh: 49.4*; pPAFAH FP inh: 9.5; Apaf-1 inh: 7.4

How did CC[C@]1(C(=O)OC)[C@H]2C(=O)N(C)C(=O)[C@H]2[C@H]2CN=C(SCc3ccc(C)cc3)N21 do in these assays?
PAFAH1B3 inh: 5.7; PAFAH1B2 inh: 15.3; PAFAH2 inh: -2.7; pPAFAH FP inh: 7.2; Apaf-1 inh: 12.1

How did CCOc1ccc(NC(=O)C(=O)NCCN2CCN(S(=O)(=O)c3ccc(C)cc3)CC2)cc1 do in these assays?
PAFAH1B3 inh: 7.0; PAFAH1B2 inh: -0.4; PAFAH2 inh: 3.5; pPAFAH FP inh: 2.5; Apaf-1 inh: 8.4

What do the screens show for `N#C/C(=C(/O)COC(=O)Cc1c[nH]c2ccccc12)c1nc2ccccc2[nH]1`?
PAFAH1B3 inh: 3.7; PAFAH1B2 inh: 4.0; PAFAH2 inh: 9.1; pPAFAH FP inh: 24.9*; Apaf-1 inh: 6.4

How did CCCCNC(=O)Oc1ccc(C(=O)N2c3ccccc3NC(=O)C2C)cc1 (configuration not stated) do in these assays?
PAFAH1B3 inh: 4.0; PAFAH1B2 inh: 34.2*; PAFAH2 inh: -11.1; pPAFAH FP inh: -1.8; Apaf-1 inh: 1.0

What do the screens show for `Nc1cc(S(=O)(=O)Nc2ccc(Cl)cc2)ccc1N1CCOCC1`?
PAFAH1B3 inh: -2.7; PAFAH1B2 inh: 0.9; PAFAH2 inh: 4.5; pPAFAH FP inh: 25.0*; Apaf-1 inh: -9.4

Results for CC(C)N1CCOC1c1ccccc1 (configuration not stated) ?
PAFAH1B3 inh: -3.3; PAFAH1B2 inh: -1.8; PAFAH2 inh: -2.8

Results for Clc1ccc(SCCCCn2ccnc2)cc1 ?
PAFAH1B3 inh: 8.6; PAFAH1B2 inh: 71.1*; PAFAH2 inh: 1.9; pPAFAH FP inh: 4.6; Apaf-1 inh: 3.0

What do the screens show for `COc1ccc(N(CC(=O)N2CCC(C(N)=O)CC2)S(=O)(=O)c2ccccc2)cc1`?
PAFAH1B3 inh: 2.6; PAFAH1B2 inh: 0.6; PAFAH2 inh: -5.6; pPAFAH FP inh: 1.1; Apaf-1 inh: 3.0

How did CCCCCC(=O)Nc1cc(S(=O)(=O)O)cc2cc(S(=O)(=O)O)cc(O)c12 do in these assays?
PAFAH1B3 inh: 34.8*; PAFAH1B2 inh: 17.3; PAFAH2 inh: 56.8*

What do the screens show for `Cc1ccccc1Nc1nnc(SCC(=O)NCC2CCCO2)s1` (configuration not stated)?
PAFAH1B3 inh: 6.6; PAFAH1B2 inh: 3.3; PAFAH2 inh: 2.3; pPAFAH FP inh: -4.0; Apaf-1 inh: 2.0

What do the screens show for `N#C/C(=C\c1ccc(N2CCOCC2)o1)C(=O)NC1CCCCC1`?
PAFAH1B3 inh: 2.8; PAFAH1B2 inh: 24.4*; PAFAH2 inh: 1.9; pPAFAH FP inh: -2.4; Apaf-1 inh: -9.8

How did O=C1/C(=C\c2ccco2)CCC/C1=C\c1ccco1 do in these assays?
PAFAH1B3 inh: -1.6; PAFAH1B2 inh: -1.6; PAFAH2 inh: 12.4; pPAFAH FP inh: 17.2; Apaf-1 inh: 3.0

How did CCn1c(SCC(=O)c2ccc3c(c2)Cc2ccccc2-3)nnc1-c1ccc(N)cc1 do in these assays?
PAFAH1B3 inh: 2.4; PAFAH1B2 inh: -3.0; PAFAH2 inh: 1.6; pPAFAH FP inh: 3.5; Apaf-1 inh: 34.5

What do the screens show for `CCN(CCO)c1nc(SC)nc2c1sc1nc(-c3ccco3)c3c(c12)CCC3`?
PAFAH1B3 inh: -3.1; PAFAH1B2 inh: -0.7; PAFAH2 inh: -0.2; pPAFAH FP inh: 31.9*; Apaf-1 inh: 37.1

Results for CCC(=O)Nc1cc(C)c(NC(=O)C23CC4CC(CC(C4)C2)C3)cn1 ?
PAFAH1B3 inh: -1.8; PAFAH1B2 inh: 31.9*; PAFAH2 inh: 5.0; pPAFAH FP inh: -2.5; Apaf-1 inh: 14.2

Results for COc1cc(OC)cc(C(=O)NC(C)CNc2ccc(Cl)cc2[N+](=O)[O-])c1 (configuration not stated) ?
PAFAH1B3 inh: 3.1; PAFAH1B2 inh: 7.1; PAFAH2 inh: 1.5; pPAFAH FP inh: 10.8; Apaf-1 inh: 12.9

Results for O=C(COC(=O)CCNS(=O)(=O)c1ccccc1)Nc1ccc(OC(F)F)cc1 ?
PAFAH1B3 inh: 7.8; PAFAH1B2 inh: 2.7; PAFAH2 inh: 2.6; pPAFAH FP inh: 21.8; Apaf-1 inh: 2.3

What do the screens show for `N#CC(C(=O)CCN1C(=O)C2CC=CCC2C1=O)c1nc2ccccc2[nH]1` (configuration not stated)?
PAFAH1B3 inh: 11.4; PAFAH1B2 inh: 0.8; PAFAH2 inh: 3.7; pPAFAH FP inh: 4.9; Apaf-1 inh: 2.4

How did CCOC(=O)c1ccc(NC(=S)NNC(=O)c2cc(-c3cccnc3)nc3ccccc23)cc1 do in these assays?
PAFAH1B3 inh: 15.8; PAFAH1B2 inh: 9.8; PAFAH2 inh: 1.1; pPAFAH FP inh: 29.6*; Apaf-1 inh: 27.0

How did COc1cccc(C(=O)OCC(=O)Nc2sc3c(c2C(N)=O)CCC3)c1O do in these assays?
PAFAH1B3 inh: 5.0; PAFAH1B2 inh: 3.9; PAFAH2 inh: 19.4; pPAFAH FP inh: 28.1*; Apaf-1 inh: -5.1

Results for O=c1oc(-c2ccccc2[N+](=O)[O-])nc2ccccc12 ?
PAFAH1B3 inh: 3.4; PAFAH1B2 inh: -1.9; PAFAH2 inh: 44.8*; pPAFAH FP inh: 0.0; Apaf-1 inh: -2.9

How did CN(C)c1ccc(C(CNS(=O)(=O)c2ccc([N+](=O)[O-])cc2)N2CCCC2)cc1 (configuration not stated) do in these assays?
PAFAH1B3 inh: 2.1; PAFAH1B2 inh: 3.2; PAFAH2 inh: -5.7; pPAFAH FP inh: 5.5; Apaf-1 inh: 14.1

How did Cc1ccccc1-c1cc(C(=O)NCc2cccc(C(F)(F)F)c2)n(CC2CC(c3cccnc3)=NO2)n1 (configuration not stated) do in these assays?
PAFAH1B3 inh: 1.3; PAFAH1B2 inh: 13.1; PAFAH2 inh: -12.2; pPAFAH FP inh: -0.3; Apaf-1 inh: 19.6

Results for Clc1ccccc1OCCCCn1ccnc1 ?
PAFAH1B3 inh: -1.7; PAFAH1B2 inh: 0.7; PAFAH2 inh: 8.0; pPAFAH FP inh: -2.8; Apaf-1 inh: 3.1

How did COc1ccc(OC)c(S(=O)(=O)NC(C)CCc2ccccc2)c1 (configuration not stated) do in these assays?
PAFAH1B3 inh: 2.1; PAFAH1B2 inh: 17.2; PAFAH2 inh: 2.2; pPAFAH FP inh: 6.3; Apaf-1 inh: -0.7

How did Oc1c(Br)cc(/C=N/n2c(-c3ccccc3)n[nH]c2=S)c(Br)c1O do in these assays?
pPAFAH FP inh: 87.7*

What do the screens show for `COc1ccc(C2c3ccc(O)cc3Oc3ncn(Cc4ccccc4)c(=N)c32)cc1OC` (configuration not stated)?
PAFAH1B3 inh: 32.4*; PAFAH1B2 inh: 32.0*; PAFAH2 inh: 46.2*; pPAFAH FP inh: -3.9; Apaf-1 inh: -7.2

What do the screens show for `O=C(Nc1ncccc1O)c1cccc(S(=O)(=O)N2CCc3ccccc32)c1`?
PAFAH1B3 inh: -5.2; PAFAH1B2 inh: 48.0*; PAFAH2 inh: 34.4*; pPAFAH FP inh: 5.4; Apaf-1 inh: 1.3

Results for NC(=O)NC(=O)COC(=O)/C=C/c1cccc(Br)c1 ?
PAFAH1B3 inh: -1.9; PAFAH1B2 inh: 1.0; PAFAH2 inh: 1.4; pPAFAH FP inh: -2.2; Apaf-1 inh: 3.5
